From ChEMBL document CHEMBL1158114, “Acetylated flavanone glycosides from the rhizomes of Cyclosorus acuminatus” (2006) come the findings set out here.

SMILES strings stand for the structures. Converted amounts (≈) assume the structure as drawn.

Common to all, as to assay type: functional
One assay concerns Staphylococcus aureus. Put plainly: Antibacterial activity against Staphylococcus aureus ATCC 25923. The essentials: (§1)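 Twofold serial dilution method; reference laboratory ATCC strains used as test organisms: S. aureus 25923, E. coli 25922, S. pneumoniae 49619, H. influenzae 49247.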
A further assay deals with Escherichia coli. In words: Antibacterial activity against Escherichia coli ATCC 25922. The essentials: as §1
Another assay has as its system Streptococcus pneumoniae. Put plainly: Antibacterial activity against Streptococcus pneumoniae ATCC 49619. The essentials: as §1
Another assay relates to Haemophilus influenzae. Put plainly: Antibacterial activity against Haemophilus influenzae ATCC 49247. In a few lines: as §1

Consider `CC(=O)OC[C@H]1O[C@@H](O[C@@H]2[C@@H](O)[C@H](C)O[C@@H](Oc3ccc(O)cc3[C@@H]3CC(=O)c4c(O)cc(O)cc4O3)[C@@H]2OC(C)=O)[C@H](OC(C)=O)[C@@H](O)[C@@H]1O`, for which the MIC came to 128 µg/mL (≈ 177 µM) in the assay on Staphylococcus aureus, 64 µg/mL (≈ 88.6 µM) in the assay with Escherichia coli, 32 µg/mL (≈ 44.3 µM) with Streptococcus pneumoniae and 32 µg/mL (≈ 44.3 µM) with Haemophilus influenzae.

Regarding `CC(=O)OC[C@H]1O[C@@H](O[C@@H]2[C@@H](O)[C@H](C)O[C@@H](Oc3ccc(O)cc3[C@@H]3CC(=O)c4c(O)cc(O)cc4O3)[C@@H]2OC(C)=O)[C@H](O)[C@@H](O)[C@@H]1OC(C)=O`, the MIC worked out at 128 µg/mL (≈ 177 µM) with Staphylococcus aureus, 64 µg/mL (≈ 88.6 µM) with Escherichia coli, 32 µg/mL (≈ 44.3 µM) in the assay on Streptococcus pneumoniae and 32 µg/mL (≈ 44.3 µM) against Haemophilus influenzae.

In the case of `CC(=O)OC[C@H]1O[C@@H](O[C@@H]2[C@@H](O)[C@H](C)O[C@@H](Oc3ccc(O)cc3[C@@H]3CC(=O)c4c(O)cc(O)cc4O3)[C@@H]2OC(C)=O)[C@H](O)[C@@H](OC(C)=O)[C@@H]1O`, the MIC with Staphylococcus aureus worked out at 128 µg/mL (≈ 177 µM); against Escherichia coli, 64 µg/mL (≈ 88.6 µM); against Streptococcus pneumoniae it was 32 µg/mL (≈ 44.3 µM); with Haemophilus influenzae it was 32 µg/mL (≈ 44.3 µM).

As to `C[C@@H]1O[C@@H](Oc2ccc(O)cc2[C@@H]2CC(=O)c3c(O)cc(O)cc3O2)[C@H](O)[C@H](O[C@@H]2O[C@H](CO)[C@@H](O)[C@H](O)[C@H]2O)[C@H]1O`, the MIC is 128 µg/mL (≈ 215 µM) in the assay with Staphylococcus aureus, 64 µg/mL (≈ 107 µM) in the assay on Escherichia coli, 32 µg/mL (≈ 53.6 µM) against Streptococcus pneumoniae and 32 µg/mL (≈ 53.6 µM) against Haemophilus influenzae.

As for `CC(=O)OC[C@H]1O[C@@H](O[C@@H]2[C@@H](O)[C@H](C)O[C@@H](Oc3ccc(O)cc3[C@@H]3CC(=O)c4c(O)cc(O)cc4O3)[C@@H]2OC(C)=O)[C@H](O)[C@@H](O)[C@@H]1O`, the MIC against Staphylococcus aureus was found to be 128 µg/mL (≈ 188 µM); against Escherichia coli, 64 µg/mL (≈ 94 µM); against Streptococcus pneumoniae, 32 µg/mL (≈ 47 µM); against Haemophilus influenzae, 32 µg/mL (≈ 47 µM).

With `CC(=O)O[C@H]1[C@H](Oc2ccc(O)cc2[C@@H]2CC(=O)c3c(O)cc(O)cc3O2)O[C@@H](C)[C@H](O)[C@H]1O[C@@H]1O[C@H](CO)[C@@H](O)[C@H](O)[C@H]1O`, the MIC in the assay on Staphylococcus aureus stood at 128 µg/mL (≈ 200 µM); with Escherichia coli it was 64 µg/mL (≈ 100 µM); against Streptococcus pneumoniae, 32 µg/mL (≈ 50.1 µM); in the assay on Haemophilus influenzae, 32 µg/mL (≈ 50.1 µM).

Take `CC(=O)OC[C@H]1O[C@@H](O[C@@H]2[C@@H](O)[C@H](C)O[C@@H](Oc3ccc(O)cc3[C@@H]3CC(=O)c4c(O)cc(O)cc4O3)[C@@H]2OC(C)=O)[C@H](O)[C@@H](OC(C)=O)[C@@H]1OC(C)=O`: the MIC came out at 128 µg/mL (≈ 167 µM) in the assay with Staphylococcus aureus, 64 µg/mL (≈ 83.7 µM) against Escherichia coli, 32 µg/mL (≈ 41.8 µM) against Streptococcus pneumoniae and 32 µg/mL (≈ 41.8 µM) against Haemophilus influenzae.

`CC[C@H]1OC(=O)[C@H](C)[C@@H](O[C@H]2C[C@@](C)(OC)[C@@H](O)[C@H](C)O2)[C@H](C)[C@@H](O[C@@H]2O[C@H](C)C[C@H](N(C)C)[C@H]2O)[C@](C)(O)C[C@@H](C)CN(C)[C@H](C)[C@@H](O)[C@]1(C)O` [AZITHROMYCIN]: the MIC against Staphylococcus aureus is 0.5 µg/mL (≈ 0.668 µM); in the assay on Escherichia coli, 0.5 µg/mL (≈ 0.668 µM); against Streptococcus pneumoniae, 4 µg/mL (≈ 5.34 µM); against Haemophilus influenzae it was 8 µg/mL (≈ 10.7 µM).

With `CC[C@H]1OC(=O)[C@H](C)[C@@H](O[C@H]2C[C@@](C)(OC)[C@@H](O)[C@H](C)O2)[C@H](C)[C@@H](O[C@@H]2O[C@H](C)C[C@H](N(C)C)[C@H]2O)[C@](C)(O)C[C@@H](C)C(=O)[C@H](C)[C@@H](O)[C@]1(C)O` [ERYTHROMYCIN], the MIC against Staphylococcus aureus worked out at 0.25 µg/mL (≈ 0.341 µM); against Escherichia coli it was 0.25 µg/mL (≈ 0.341 µM); with Streptococcus pneumoniae it was 64 µg/mL (≈ 87.2 µM); in the assay on Haemophilus influenzae, 64 µg/mL (≈ 87.2 µM).
